According to the M2OR odorant receptor database:
Substitutions are numbered along the chain they refer to.

How the values were obtained:
Conditions in all cases: stereoisomer not certain
OR5M3 (Homo sapiens) = target: T1, OR5M3 (Homo sapiens) (UniProt Q8NGP4)
T1 sequence (whole entry): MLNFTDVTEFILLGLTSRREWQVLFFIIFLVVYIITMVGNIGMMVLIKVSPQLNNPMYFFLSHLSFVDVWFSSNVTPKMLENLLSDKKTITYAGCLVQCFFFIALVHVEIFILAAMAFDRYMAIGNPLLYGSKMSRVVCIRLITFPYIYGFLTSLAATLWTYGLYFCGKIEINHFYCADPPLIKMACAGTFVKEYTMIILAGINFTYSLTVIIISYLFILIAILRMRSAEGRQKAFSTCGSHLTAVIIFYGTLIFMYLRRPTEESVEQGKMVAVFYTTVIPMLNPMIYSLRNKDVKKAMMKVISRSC
Method in brief: (§1)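 Values were gathered from published papers (main text and supplementary material), with extra details requested from the original authors when needed, and checked for typos and inconsistencies. Each receptor–molecule pair is called responsive (active) if the original authors judged the measured signal statistically different from baseline, and non-responsive (inactive) otherwise. Assay methods varied by source, often transient mammalian cell-line luciferase assays. Recorded details include cell line, G-protein, co-transfected protein and tags.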

OR5K3 (Homo sapiens) = target: T2, OR5K3 (Homo sapiens) (UniProt A6NET4)
T2 sequence (whole entry): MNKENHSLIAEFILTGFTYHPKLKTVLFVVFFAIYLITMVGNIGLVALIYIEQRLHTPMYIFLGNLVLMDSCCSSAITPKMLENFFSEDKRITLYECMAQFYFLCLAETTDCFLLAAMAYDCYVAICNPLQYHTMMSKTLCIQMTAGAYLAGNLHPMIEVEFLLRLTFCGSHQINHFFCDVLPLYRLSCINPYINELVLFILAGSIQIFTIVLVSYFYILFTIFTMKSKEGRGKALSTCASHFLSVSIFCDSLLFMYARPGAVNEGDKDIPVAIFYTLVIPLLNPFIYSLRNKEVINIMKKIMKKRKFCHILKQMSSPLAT
Method in brief: as §1

OR5K4 (Homo sapiens) = target: T3, OR5K4 (Homo sapiens) (UniProt A6NMS3)
T3 sequence (whole entry): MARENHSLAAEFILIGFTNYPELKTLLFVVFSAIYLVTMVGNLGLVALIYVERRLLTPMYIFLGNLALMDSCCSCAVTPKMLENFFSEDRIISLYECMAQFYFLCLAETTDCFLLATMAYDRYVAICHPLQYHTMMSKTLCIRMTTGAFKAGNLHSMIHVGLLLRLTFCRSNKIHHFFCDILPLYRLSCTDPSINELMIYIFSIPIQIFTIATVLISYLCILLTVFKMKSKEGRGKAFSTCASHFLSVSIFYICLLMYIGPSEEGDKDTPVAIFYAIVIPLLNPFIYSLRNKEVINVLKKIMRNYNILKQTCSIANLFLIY
Method in brief: as §1

OR5L1 (Homo sapiens) = target: T4, OR5L1 (Homo sapiens) (UniProt Q8NGL2)
T4 sequence (whole entry): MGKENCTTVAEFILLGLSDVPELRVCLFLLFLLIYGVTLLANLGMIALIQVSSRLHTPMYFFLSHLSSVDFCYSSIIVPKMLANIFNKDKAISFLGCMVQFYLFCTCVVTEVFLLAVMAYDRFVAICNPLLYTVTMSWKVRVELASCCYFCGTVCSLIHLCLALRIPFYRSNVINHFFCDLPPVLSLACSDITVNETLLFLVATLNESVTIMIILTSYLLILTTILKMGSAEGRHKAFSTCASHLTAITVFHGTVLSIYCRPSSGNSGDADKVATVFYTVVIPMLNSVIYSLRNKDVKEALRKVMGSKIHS
Method in brief: as §1

OR5M1 (Homo sapiens) = target: T5, OR5M1 (Homo sapiens) (UniProt Q8NGP8)
T5 sequence (whole entry): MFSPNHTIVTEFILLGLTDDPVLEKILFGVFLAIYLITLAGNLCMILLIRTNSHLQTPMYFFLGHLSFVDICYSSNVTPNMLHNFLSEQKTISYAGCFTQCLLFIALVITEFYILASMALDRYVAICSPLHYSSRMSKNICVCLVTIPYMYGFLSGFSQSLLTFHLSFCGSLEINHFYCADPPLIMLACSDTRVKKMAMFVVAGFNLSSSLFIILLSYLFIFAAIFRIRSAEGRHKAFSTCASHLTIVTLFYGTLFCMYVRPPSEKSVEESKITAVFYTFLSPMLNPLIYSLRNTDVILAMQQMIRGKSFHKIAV
Method in brief: as §1

OR5M10 (Homo sapiens) = target: T6, OR5M10 (Homo sapiens) (UniProt Q6IEU7)
T6 sequence (whole entry): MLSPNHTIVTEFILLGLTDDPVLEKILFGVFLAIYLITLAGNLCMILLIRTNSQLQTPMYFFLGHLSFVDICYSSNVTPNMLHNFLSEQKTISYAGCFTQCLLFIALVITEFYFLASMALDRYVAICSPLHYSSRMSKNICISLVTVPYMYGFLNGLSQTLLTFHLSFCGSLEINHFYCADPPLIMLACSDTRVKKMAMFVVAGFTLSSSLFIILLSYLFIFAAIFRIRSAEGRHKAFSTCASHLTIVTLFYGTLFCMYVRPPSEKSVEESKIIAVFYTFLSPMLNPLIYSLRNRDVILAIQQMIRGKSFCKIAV
Method in brief: as §1

OR5M11 (Homo sapiens) = target: T7, OR5M11 (Homo sapiens) (UniProt Q96RB7)
T7 sequence (whole entry): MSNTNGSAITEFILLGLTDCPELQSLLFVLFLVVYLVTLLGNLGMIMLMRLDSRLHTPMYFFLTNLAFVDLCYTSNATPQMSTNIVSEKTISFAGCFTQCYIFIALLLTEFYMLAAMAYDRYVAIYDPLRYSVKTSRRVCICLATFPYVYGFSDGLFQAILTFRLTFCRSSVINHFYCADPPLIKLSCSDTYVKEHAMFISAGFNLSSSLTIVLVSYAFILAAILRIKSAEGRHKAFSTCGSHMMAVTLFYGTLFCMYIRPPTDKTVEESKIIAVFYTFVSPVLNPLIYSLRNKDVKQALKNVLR
Method in brief: as §1

OR5M8 (Homo sapiens) = target: T8, OR5M8 (Homo sapiens) (UniProt Q8NGP6)
T8 sequence (whole entry): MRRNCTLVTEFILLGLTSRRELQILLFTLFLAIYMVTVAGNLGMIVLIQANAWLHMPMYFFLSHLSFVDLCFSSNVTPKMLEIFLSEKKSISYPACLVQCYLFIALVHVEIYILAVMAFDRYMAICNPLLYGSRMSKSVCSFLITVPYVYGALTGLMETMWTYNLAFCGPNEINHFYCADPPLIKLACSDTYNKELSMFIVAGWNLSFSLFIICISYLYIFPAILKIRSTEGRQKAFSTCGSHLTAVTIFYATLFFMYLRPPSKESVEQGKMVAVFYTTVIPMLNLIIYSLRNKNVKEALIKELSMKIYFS
Method in brief: as §1

OR5M9 (Homo sapiens) = target: T9, OR5M9 (Homo sapiens) (UniProt Q8NGP3)
T9 sequence (whole entry): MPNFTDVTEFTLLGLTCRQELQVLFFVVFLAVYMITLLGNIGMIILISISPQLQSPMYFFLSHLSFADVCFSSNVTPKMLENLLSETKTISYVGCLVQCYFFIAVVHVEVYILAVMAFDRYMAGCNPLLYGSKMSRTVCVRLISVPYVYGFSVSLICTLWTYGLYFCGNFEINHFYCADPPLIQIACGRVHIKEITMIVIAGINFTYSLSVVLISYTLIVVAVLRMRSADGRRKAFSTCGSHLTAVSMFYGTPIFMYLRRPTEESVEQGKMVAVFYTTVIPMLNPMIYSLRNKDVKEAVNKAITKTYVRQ
Method in brief: as §1

OR5P2 (Homo sapiens) = target: T10, OR5P2 (Homo sapiens) (UniProt Q8WZ92)
T10 sequence (whole entry): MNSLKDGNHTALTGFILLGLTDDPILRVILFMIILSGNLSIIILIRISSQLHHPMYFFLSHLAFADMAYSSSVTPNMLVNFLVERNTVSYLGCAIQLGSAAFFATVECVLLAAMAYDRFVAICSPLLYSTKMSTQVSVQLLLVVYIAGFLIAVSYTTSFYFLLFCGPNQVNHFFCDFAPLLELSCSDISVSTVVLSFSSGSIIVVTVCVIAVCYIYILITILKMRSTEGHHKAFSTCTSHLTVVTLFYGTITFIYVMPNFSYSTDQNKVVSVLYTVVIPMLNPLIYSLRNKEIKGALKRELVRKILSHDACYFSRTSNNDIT
Method in brief: as §1

OR5P3 (Homo sapiens) = target: T11, OR5P3 (Homo sapiens) (UniProt Q8WZ94)
T11 sequence (whole entry): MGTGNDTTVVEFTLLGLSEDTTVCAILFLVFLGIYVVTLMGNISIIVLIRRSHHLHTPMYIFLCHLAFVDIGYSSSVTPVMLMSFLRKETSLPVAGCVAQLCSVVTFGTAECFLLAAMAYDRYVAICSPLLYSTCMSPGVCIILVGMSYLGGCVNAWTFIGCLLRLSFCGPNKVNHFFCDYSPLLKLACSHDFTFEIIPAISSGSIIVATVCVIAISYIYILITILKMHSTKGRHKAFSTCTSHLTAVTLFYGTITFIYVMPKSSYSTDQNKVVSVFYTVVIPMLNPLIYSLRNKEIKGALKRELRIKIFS
Method in brief: as §1

OR5T1 (Homo sapiens) = target: T12, OR5T1 (Homo sapiens) (UniProt Q8NG75)
T12 sequence (whole entry): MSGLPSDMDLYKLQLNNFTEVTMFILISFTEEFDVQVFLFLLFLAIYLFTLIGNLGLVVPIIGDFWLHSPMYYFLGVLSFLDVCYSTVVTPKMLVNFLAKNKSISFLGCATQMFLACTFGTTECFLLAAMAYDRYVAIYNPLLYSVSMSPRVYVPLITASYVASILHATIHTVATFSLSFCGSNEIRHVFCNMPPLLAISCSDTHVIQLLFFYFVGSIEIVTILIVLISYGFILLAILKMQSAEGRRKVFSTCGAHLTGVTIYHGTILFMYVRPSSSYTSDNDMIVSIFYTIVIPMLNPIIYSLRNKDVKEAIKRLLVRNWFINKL
Method in brief: as §1

OR5T2 (Homo sapiens) = target: T13, OR5T2 (Homo sapiens) (UniProt Q8NGG2)
T13 sequence (whole entry): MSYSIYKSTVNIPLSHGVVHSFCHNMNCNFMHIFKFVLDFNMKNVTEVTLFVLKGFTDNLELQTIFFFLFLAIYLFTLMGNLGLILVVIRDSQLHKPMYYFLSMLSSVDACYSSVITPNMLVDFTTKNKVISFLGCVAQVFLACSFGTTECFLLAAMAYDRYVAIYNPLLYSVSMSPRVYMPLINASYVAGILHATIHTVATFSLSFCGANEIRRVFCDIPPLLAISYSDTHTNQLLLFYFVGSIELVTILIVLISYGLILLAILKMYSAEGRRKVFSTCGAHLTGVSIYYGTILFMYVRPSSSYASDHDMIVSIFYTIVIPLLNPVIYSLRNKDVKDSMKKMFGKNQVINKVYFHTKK
Method in brief: as §1

OR5L2 (Homo sapiens) = target: T14, OR5L2 (Homo sapiens) (UniProt Q8NGL0)
T14 sequence (whole entry): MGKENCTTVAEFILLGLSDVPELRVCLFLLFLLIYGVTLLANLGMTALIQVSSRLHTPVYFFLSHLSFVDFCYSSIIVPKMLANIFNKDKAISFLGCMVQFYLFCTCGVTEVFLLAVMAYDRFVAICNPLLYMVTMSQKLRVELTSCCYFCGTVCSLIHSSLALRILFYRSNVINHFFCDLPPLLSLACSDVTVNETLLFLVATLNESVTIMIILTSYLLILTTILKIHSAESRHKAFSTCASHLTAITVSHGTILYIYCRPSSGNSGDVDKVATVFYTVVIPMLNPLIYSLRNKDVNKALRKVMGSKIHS
Method in brief: as §1

OR5M1 T295R M301I = test system: T15, OR5M1 T295R M301I
T15 sequence (whole entry): T5 sequence (whole entry) with T295R, M301I
Method in brief: as §1

OR5M3 N3Y A156T = test system: T16, OR5M3 N3Y A156T
T16 sequence (whole entry): T1 sequence (whole entry) with N3Y, A156T
Method in brief: as §1

OR5MA L2F C311H = test system: T17, OR5MA L2F C311H
T17 sequence (whole entry): T6 sequence (whole entry) with L2F, C311H
Method in brief: as §1

OR5MA L2F Q54H C311H = test system: T18, OR5MA L2F Q54H C311H
T18 sequence (whole entry): T6 sequence (whole entry) with L2F, Q54H, C311H
Method in brief: as §1

OR5P3 L301R = test system: T19, OR5P3 L301R
T19 sequence (whole entry): T11 sequence (whole entry) with L301R
Method in brief: as §1

OR5R1 C122R S128G F184L = test system: T20, OR5R1 C122R S128G F184L
T20 sequence (whole entry): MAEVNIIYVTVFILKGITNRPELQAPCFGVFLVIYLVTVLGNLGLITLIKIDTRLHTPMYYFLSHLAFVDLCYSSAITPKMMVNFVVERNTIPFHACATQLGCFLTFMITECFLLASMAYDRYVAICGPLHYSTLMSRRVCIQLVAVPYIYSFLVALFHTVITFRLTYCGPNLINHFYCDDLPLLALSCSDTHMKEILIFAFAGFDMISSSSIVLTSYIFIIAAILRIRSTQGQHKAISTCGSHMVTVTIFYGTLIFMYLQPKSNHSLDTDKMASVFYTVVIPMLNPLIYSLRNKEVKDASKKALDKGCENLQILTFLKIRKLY
Method in brief: as §1

Measured: odorant receptor agonist call

C=CC(=O)CCCCC
inactive: OR5M3 (Homo sapiens)

CCC(=O)C1=NCCC1
inactive: OR5M3 (Homo sapiens)

CC(=O)c1c(C)c([N+](=O)[O-])c(C(C)(C)C)c([N+](=O)[O-])c1C
not listed: OR5L2 (Homo sapiens) | OR5M1 T295R M301I | OR5M3 N3Y A156T | OR5MA L2F C311H | OR5MA L2F Q54H C311H | OR5P3 L301R | OR5R1 C122R S128G F184L
inactive: all other assays above

CC(=O)c1cnccn1
inactive: OR5K3 (Homo sapiens) | OR5K4 (Homo sapiens) | OR5M3 (Homo sapiens)

CCc1nccnc1CC
inactive: OR5K3 (Homo sapiens) | OR5K4 (Homo sapiens)

COc1cnccn1
inactive: OR5K3 (Homo sapiens) | OR5K4 (Homo sapiens)

CC1=NC(C)C(C)S1 (configuration not stated)
inactive: all assays above
